Experimental data from ChEMBL document CHEMBL1145091, “Ring-expanded ("fat") nucleoside and nucleotide analogues exhibit potent in vitro activity against flaviviridae NTPases/helicases, including those of the West Nile virus, hepatitis C virus, and Japanese encephalitis virus” (J Med Chem, 2003).

Columns and labels:
[1] = system: Hepatitis C virus; experiment: Tested for inhibition against Helicase activity of hepatitis C virus (HCV) in presence of ATP adjusted to 105 uM and 4.7 pM of DNA substrate; type: functional, Hepacivirus hominis
How it was run: (§1)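 Unwinding of a 32P 5'-end-labelled partial duplex (26-mer released strand on 40-mer template; DNA or RNA as per line, 4.7 pM nucleotide base), using purified NTPase/helicase (2 pmol WNV from infected Vero E6 medium; 0.5 pmol HCV or 4 pmol JEV NS3 domain, or 0.2 pmol Suv3(Δ1–159), E. coli-expressed). ATP was set at each enzyme's ATPase Km: WNV 9.5 μM, HCV 105 μM, JEV 235 μM, Suv3 4.2 μM. The reaction ran in pH 7.5 Tris with 2 mM MgCl2 for 30 min at 30 °C.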

[2] = system: Japanese encephalitis virus; experiment: Tested for inhibition against Helicase activity of Japanese encephalitis virus (JEV) in presence of ATP adjusted to 235 uM and 4.7 pM of DNA substrate; type: functional; how it was run: as §1
[3] = Tested for inhibition against Helicase activity of human NTPase/Helicase Suv3 (delta1-159) in presence of ATP adjusted to 4.2 uM and 4.7 pM of DNA substrate; type: functional; how it was run: as §1
[4] = system: West Nile virus; experiment: Tested for inhibition against Helicase activity of west nile virus (WNV) in presence of ATP adjusted to 9.5 uM and 4.7 pM of DNA substrate; type: functional; how it was run: as §1
[5] = system: Hepatitis C virus; experiment: Tested for inhibition against Helicase activity of hepatitis C virus (HCV) in presence of ATP adjusted to 105 uM and 4.7 pM of RNA duplex substrate; type: functional, Hepacivirus hominis; how it was run: as §1
[6] = system: Japanese encephalitis virus; experiment: Tested for inhibition against Helicase activity of Japanese encephalitis virus (JEV) in presence of ATP adjusted to 235 uM and 4.7 pM of RNA duplex substrate; type: functional; how it was run: as §1
[7] = Tested for inhibition against Helicase activity of human NTPase/Helicase Suv3 (delta1-159) in presence of ATP adjusted to 4.2 uM and 4.7 pM of RNA duplex substrate; type: functional; how it was run: as §1
[8] = system: West Nile virus; experiment: Tested for inhibition against Helicase activity of west nile virus (WNV) in presence of ATP adjusted to 9.5 uM and 4.7 pM of RNA duplex substrate; type: functional; how it was run: as §1
[9] = system: Hepatitis C virus; experiment: Tested for activating effect of hepatitis C virus (HCV) in presence of ATP adjusted to 105 uM and 4.7 pM of DNA substrate; type: functional, Hepacivirus hominis; how it was run: as §1
[10] = system: West Nile virus; experiment: Tested for activating effect of west nile virus (WNV) in presence of ATP adjusted to […] and 4.7 pM of DNA substrate; type: functional
[11] = system: Hepatitis C virus; experiment: Tested for inhibition against 1.05 nM ATPase activity of hepatitis C virus (HCV) in presence of ATP adjusted to 1*10e-5 of Km of enzyme; type: functional, Hepacivirus hominis
How it was run: (§2)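 ATPase assay measuring 33Pi released from [γ-33P]ATP. Enzymes were 2 pmol WNV, 0.5 pmol HCV, 4 pmol JEV or 0.2 pmol Suv3(Δ1–159). The reaction ran in pH 7.5 Tris with 2 mM MgCl2 and 0.1 mg/mL BSA for 30 min at 30 °C and was stopped with activated charcoal; supernatant was scintillation-counted.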

[12] = system: Hepatitis C virus; experiment: Tested for inhibition against 1.05 nM ATPase activity of hepatitis C virus (HCV) in presence of ATP adjusted to 1*10e-4 of Km of enzyme; type: functional, Hepacivirus hominis; how it was run: as §2
[13] = system: Japanese encephalitis virus; experiment: Tested for inhibition against 2.35 nM ATPase activity of Japanese encephalitis virus (JEV) in presence of ATP adjusted to 1*10e-5 of Km of enzyme; type: functional; how it was run: as §2
[14] = system: Japanese encephalitis virus; experiment: Tested for inhibition against […] ATPase activity of Japanese encephalitis virus (JEV) in presence of ATP adjusted to 1*10e-4 of Km of enzyme; type: functional; how it was run: as §2
[15] = Tested for inhibition against 42 nM ATPase activity of human NTPase/Helicase Suv3 (delta1-159) in presence of ATP adjusted to 1*10e-5 of Km of enzyme; type: functional; how it was run: as §2
[16] = Tested for inhibition against 42 pM ATPase activity of human NTPase/Helicase Suv3 (delta1-159) in presence of ATP adjusted to 1*10e-4 of Km of enzyme; type: functional; how it was run: as §2
[17] = system: West Nile virus; experiment: Tested for inhibition against 95 pM ATPase activity of west nile virus (WNV) in presence of ATP adjusted to 1*10e-5 of Km of enzyme; type: functional; how it was run: as §2
[18] = system: West Nile virus; experiment: Tested for inhibition against 95 pM ATPase activity of west nile virus (WNV) in presence of ATP adjusted to 1*10e-4 of Km of enzyme; type: functional; how it was run: as §2
[19] = system: Hepatitis B virus; experiment: Tested for inhibition against […] in cultured human hepatoblastoma 2.2.15 cells; type: functional, organism-based; conditions: HepG2 2.2.15
[20] = system: Flavivirus; experiment: Tested for inhibition against Flaviviridae NTPase/helicase (NTPase/helicase Non structural protein 3); type: functional; conditions: Orthoflavivirus
[21] = Antimeasles activity determined; type: functional
[22] = system: Human rhinovirus sp.; experiment: Antirhino activity determined; type: functional, organism-based

SMILES | IC50 [1] | IC50 [2] | IC50 [3] | IC50 [4] | IC50 [5] | IC50 [6] | IC50 [7] | IC50 [8] | other results
CO[C@@H]1[C@H](O)[C@@H](CO)O[C@H]1n1cnc2c(=O)[nH][nH]c(=O)c21 | 450 µM | > 500 µM | > 500 µM | 30 µM |  |  |  |  | 
NC1=NC(=O)C2C(N=CN2COCCO)C(=O)N1 (centres undefined) | > 500 µM | > 500 µM |  | > 500 µM |  |  |  |  | 
NC1=NC(=O)C2C(N=CN2COCCOCc2ccccc2)C(=O)N1 (centres undefined) | 11 µM | 150 µM | 5 µM | 5.7 µM | 5.5 µM | > 500 µM | 6 µM | 3.3 µM | 
O=C1NC2C(N=CN2Cc2ccccc2)C(=O)N(Cc2ccccc2)N1 (centres undefined) | > 500 µM | > 500 µM | > 500 µM | 3.5 µM | > 500 µM | > 500 µM | > 500 µM | > 500 µM | 
NC1=NC(=O)C2C(N=CN2[C@H]2O[C@H](CO)[C@@H](O)[C@H]2O)C(=O)N1 (some centres undefined) |  | > 500 µM | > 500 µM |  | 12 µM | 4.5 µM | 3.5 µM | 220 µM | ED200 [9]: 150 µM; ED200 [10]: 60 µM
Nc1nc(=O)c2c(ncn2[C@@H]2C[C@H](O)[C@@H](CO)O2)c(=O)[nH]1 | 7 µM | 13 µM | 28 µM | 25 µM | > 500 µM | 2 µM | 150 µM | 5.7 µM | 
CO[C@@H]1[C@H](O)[C@@H](CO)O[C@H]1n1cnc2c(=O)[nH]c(N)nc(=O)c21 |  | > 500 µM | > 500 µM | > 500 µM |  |  |  |  | ED200 [9]: 350 µM
NC1=NC(=O)C2N=CNC2C(=O)N1 (centres undefined) | > 500 µM | > 500 µM |  | > 500 µM | 200 µM | > 500 µM | 500 µM | 220 µM | 
O=C1NC2N=CNC2C(=O)N(Cc2ccccc2)N1 (centres undefined) | > 500 µM | > 500 µM | > 500 µM | 1.3 µM | > 500 µM | > 500 µM | > 500 µM | > 500 µM | 
NC1=NC(=O)C2C(N=CN2CCOCP(=O)(O)O)C(=O)N1 (centres undefined) | 200 µM | > 500 µM | > 500 µM | 500 µM |  |  |  |  | 
O=C1NNC(=O)C2C(N=CN2C2O[C@H](COP(=O)(O)OP(=O)(O)OP(=O)(O)O)[C@@H](O)[C@H]2O)N1 (some centres undefined) |  |  |  |  |  |  |  |  | IC50 [11]: 1.5 µM; Ki [12]: 1.7 µM; IC50 [13]: 40 µM; Ki [14]: 15 µM; IC50 [15]: 125 µM; Ki [16]: 45 µM; IC50 [17]: 4 µM; Ki [18]: 2.9 µM
N=C1N=C(N)N=C(N)C2N=CN(C3O[C@@H](COP(=O)(O)OP(=O)(O)OP(=O)(O)O)[C@H](O)[C@@H]3O)C12 (some centres undefined) |  |  |  |  |  |  |  |  | IC50 [11]: 0.55 µM; Ki [12]: 0.2 µM; IC50 [13]: 12 µM; Ki [14]: 3.5 µM; IC50 [15]: 40 µM; Ki [16]: 15 µM; IC50 [17]: 0.15 µM; Ki [18]: 0.38 µM
N=C1N=C(N)N=C(N)C2N=CN(C3O[C@@H](CO)[C@H](O)[C@@H]3O)C12 (some centres undefined) | > 500 µM | > 500 µM | > 500 µM | > 500 µM |  |  |  |  | 
NC1=NC(=O)C2C(N=CN2[C@@H]2O[C@H](CO)C(O)[C@H]2O)C(=O)N1 (single isomer, unassigned) |  |  |  |  |  |  |  |  | IC50 [19]: 0.13 µM; IC50 [20]: > 500 µM
NC1=NC(=O)C2C(N=CN2[C@H]2CC(O)[C@@H](CO)O2)C(=O)N1 (single isomer, unassigned) |  | > 500 µM | > 500 µM | > 500 µM |  |  |  |  | ED200 [9]: 100 µM
NC1=NC(=O)C2C(N=C(c3ccccc3)N2C2O[C@H](CO)C(O)[C@H]2O)C(=O)N1 (single isomer, unassigned) |  |  |  |  |  |  |  |  | IC50 [21]: 0.5 µM; IC50 [22]: 6.7 µM
O=C1NNC(=O)C2C(N=CN2C2O[C@H](CO)C(O)[C@H]2O)N1 (single isomer, unassigned) | > 500 µM | > 500 µM | > 500 µM | > 500 µM |  |  |  |  | 
